This is an account of results in PMC7458062 (ACS Infectious Diseases, 2020).

Usually MIC stands for the smallest concentration in the dilution series that meets the test's criterion for growth inhibition.

One experiment has as its system E. coli DH10B blaCTX-M-9. In kind it is cell-based. Conditions: Escherichia coli, read-out: MIC of FEP, E. coli, DH10B blaCTX-M-9.
For experiment [1], the system named is P. aeruginosa 18SH strain, blaPDC. In kind it is cell-based. To be noted: Pseudomonas aeruginosa, read-out: MIC of CAZ, P. aer. 18SH blaPDC. In a few lines: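 CLSI broth microdilution in Mueller-Hinton broth, with inoculum at 6 × 10^4 cfu/mL final. Ceftazidime was tested from 128 to 0.06 μg/mL, with test compound held constant at 4 μg/mL. Plates were incubated overnight at 37 °C and MICs were recorded the next day.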

In the case of `CO/N=C(\C(=O)N[C@@H]1C(=O)N2C(C(=O)[O-])=C(C[N+]3(C)CCCC3)CS[C@H]12)c1csc(N)n1` [FEP, cefepime], the MIC with E. coli DH10B blaCTX-M-9 is 8 µg/mL. As for `CC(C)(O/N=C(\C(=O)N[C@@H]1C(=O)N2C(C(=O)[O-])=C(C[n+]3ccccc3)CS[C@H]12)c1csc(N)n1)C(=O)O` [CAZ, ceftazidime], the minimum inhibitory concentration (MIC) in experiment [1] is 64 µg/mL.
